Experimental findings from ChEMBL document CHEMBL1145619, “Conformation-activity relationship on novel 4-pyridylmethylthio derivatives with antiangiogenic activity” (Bioorg Med Chem Lett, 2008) are described below.

Test [1] concerns the target T1, Vascular endothelial growth factor receptor 2 (Homo sapiens, UniProt P35968). As to the kind of experiment: Inhibition of KDR by ELISA. In outline: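 KDR kinase activity measured with a commercial kinase assay development kit by ELISA. The read-out is the phosphorylation level of a biotinylated peptide containing Tyr in its sequence.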
A further test concerns HUVEC. Briefly: Antiproliferative activity against VEGF-induced HUVEC cells. It is filed as functional, cell-based. The note with it: Homo sapiens.
Test [2] deals with T1, Vascular endothelial growth factor receptor 2. Briefly: Inhibition of KDR at 10 uM by ELISA. In short, it runs like this:
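KDR kinase activity measured with a commercial kinase assay development kit by ELISA. The read-out is the phosphorylation level of a biotinylated peptide containing Tyr in its sequence. The table gives IC50 values, and gives percent inhibition at 10 µM where the IC50 exceeded the range.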

Some results are limits rather than exact numbers.

T1 sequence (P35968 whole entry): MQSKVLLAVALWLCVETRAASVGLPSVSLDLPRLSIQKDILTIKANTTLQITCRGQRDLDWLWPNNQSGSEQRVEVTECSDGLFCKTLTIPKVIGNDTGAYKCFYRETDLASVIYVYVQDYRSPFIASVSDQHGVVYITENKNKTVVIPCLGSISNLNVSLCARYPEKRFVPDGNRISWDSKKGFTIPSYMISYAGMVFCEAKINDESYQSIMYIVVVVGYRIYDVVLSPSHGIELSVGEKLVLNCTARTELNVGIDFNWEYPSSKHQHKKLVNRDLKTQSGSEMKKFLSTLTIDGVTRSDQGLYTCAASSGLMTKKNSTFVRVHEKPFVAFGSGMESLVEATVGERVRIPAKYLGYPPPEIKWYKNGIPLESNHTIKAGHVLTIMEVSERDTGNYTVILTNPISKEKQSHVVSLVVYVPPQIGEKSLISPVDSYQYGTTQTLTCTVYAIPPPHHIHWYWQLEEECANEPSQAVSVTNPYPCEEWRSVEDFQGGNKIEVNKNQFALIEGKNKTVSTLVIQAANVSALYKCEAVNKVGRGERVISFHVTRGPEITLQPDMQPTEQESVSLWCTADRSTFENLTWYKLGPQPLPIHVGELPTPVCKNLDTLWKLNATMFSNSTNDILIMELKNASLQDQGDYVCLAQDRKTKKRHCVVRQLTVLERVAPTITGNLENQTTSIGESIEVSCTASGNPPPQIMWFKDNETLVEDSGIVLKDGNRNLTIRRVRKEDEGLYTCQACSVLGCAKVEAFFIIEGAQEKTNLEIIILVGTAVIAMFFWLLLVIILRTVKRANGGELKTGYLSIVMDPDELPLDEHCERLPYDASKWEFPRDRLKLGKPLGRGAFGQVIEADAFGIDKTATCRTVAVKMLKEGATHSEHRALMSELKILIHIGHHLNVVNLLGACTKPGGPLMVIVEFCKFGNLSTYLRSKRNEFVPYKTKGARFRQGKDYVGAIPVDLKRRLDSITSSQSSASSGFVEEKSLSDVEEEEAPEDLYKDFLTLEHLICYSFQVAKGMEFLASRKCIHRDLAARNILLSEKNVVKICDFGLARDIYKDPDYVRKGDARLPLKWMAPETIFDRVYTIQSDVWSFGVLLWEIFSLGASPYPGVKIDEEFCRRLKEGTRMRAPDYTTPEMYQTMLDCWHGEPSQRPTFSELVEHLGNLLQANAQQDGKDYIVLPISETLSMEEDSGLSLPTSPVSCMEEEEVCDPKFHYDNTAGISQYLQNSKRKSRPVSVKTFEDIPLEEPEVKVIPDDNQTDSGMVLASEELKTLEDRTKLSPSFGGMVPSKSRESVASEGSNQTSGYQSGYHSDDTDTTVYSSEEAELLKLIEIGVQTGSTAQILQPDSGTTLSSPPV

In general, IC50 refers to the concentration needed to halve the response being measured. Regarding `O=C(Nc1ccc(Cl)cc1)c1ccccc1SCc1ccncc1`, the half-maximal inhibitory concentration (IC50) in test [1] is 46 nM. Broadly, the inhibition is how much of the control response was suppressed. In the case of `O=C(Nc1ccc(Cl)cc1)c1ccccc1OCc1ccncc1`, the results for the half-inhibitory concentration (IC50) (in the test with HUVEC; in test [1]) were greater than 2000 nM and greater than 1000 nM, respectively. In test [2], the inhibition worked out at 54%. In test [2], `S=C(Nc1ccc(Cl)cc1)c1ccccc1OCc1ccncc1` registered an inhibition of 0%. Further, in test [1], the IC50 is greater than 1000 nM. In turn, `O=C(Nc1ccc(Cl)cc1)c1cccnc1SCc1ccncc1` yielded an IC50 in test [1] of 26 nM. Consider `Clc1ccc(Nc2nnc(Cc3ccncc3)c3ccccc23)cc1`, for which the midpoint of inhibition with HUVEC, the IC50, lay at 6 nM.
